{
  "source": "ChEMBL document CHEMBL1153591",
  "about": "“Exploring bis-(indolyl)methane moiety as an alternative and innovative CAP group in the design of histone deacetylase (HDAC) inhibitors” (Bioorg Med Chem Lett, 2009)",
  "key": {"NCI-H460": {"test_system": "NCI-H460", "experiment": "Cytotoxicity against human H460 cells after 24 hrs by sulforhodamine B assay", "assay_type": "functional, cell-based", "conditions": "NCI-H460, 24 h"}, "HCT-116": {"test_system": "HCT-116", "experiment": "Cytotoxicity against human HCT116 cells after 24 hrs by sulforhodamine B assay", "assay_type": "functional, cell-based", "conditions": "HCT-116, 24 h"}, "Histone deacetylase 1": {"biological_target": "Histone deacetylase 1 (Homo sapiens, UniProt Q13547)", "sequence (Q13547 whole entry, the tested form may be a part, canonical isoform)": "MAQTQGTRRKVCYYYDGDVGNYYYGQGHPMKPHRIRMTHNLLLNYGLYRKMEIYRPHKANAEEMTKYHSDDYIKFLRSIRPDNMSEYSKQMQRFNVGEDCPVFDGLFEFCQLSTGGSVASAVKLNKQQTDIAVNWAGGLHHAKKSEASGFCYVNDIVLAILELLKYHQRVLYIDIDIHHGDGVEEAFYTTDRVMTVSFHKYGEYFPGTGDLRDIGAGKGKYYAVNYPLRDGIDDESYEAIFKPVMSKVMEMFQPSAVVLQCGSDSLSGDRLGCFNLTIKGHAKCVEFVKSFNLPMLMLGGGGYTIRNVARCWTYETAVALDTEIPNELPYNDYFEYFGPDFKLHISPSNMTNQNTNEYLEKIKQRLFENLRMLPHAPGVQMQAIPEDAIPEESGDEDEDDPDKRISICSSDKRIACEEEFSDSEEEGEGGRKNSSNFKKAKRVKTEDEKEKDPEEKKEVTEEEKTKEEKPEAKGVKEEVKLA", "experiment": "Inhibition of human HDAC1 by fluorimetry", "outline": "(§1)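 Each purified single HDAC isoform incubated with fluorogenic substrate, a p53 fragment (residues […], Arg-His-Lys-Lys(Ac)) carrying an ε-acetylated lysine; deacetylation releases fluorophore, read by fluorimeter. Compounds tested as 10 doses, 1:3 serial dilution starting from 50 µM solution. IC50 from dose-response inhibition curves; trichostatin A as reference compound.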"}, "Histone deacetylase 2": {"biological_target": "Histone deacetylase 2 (Homo sapiens, UniProt Q92769)", "sequence (Q92769 whole entry)": "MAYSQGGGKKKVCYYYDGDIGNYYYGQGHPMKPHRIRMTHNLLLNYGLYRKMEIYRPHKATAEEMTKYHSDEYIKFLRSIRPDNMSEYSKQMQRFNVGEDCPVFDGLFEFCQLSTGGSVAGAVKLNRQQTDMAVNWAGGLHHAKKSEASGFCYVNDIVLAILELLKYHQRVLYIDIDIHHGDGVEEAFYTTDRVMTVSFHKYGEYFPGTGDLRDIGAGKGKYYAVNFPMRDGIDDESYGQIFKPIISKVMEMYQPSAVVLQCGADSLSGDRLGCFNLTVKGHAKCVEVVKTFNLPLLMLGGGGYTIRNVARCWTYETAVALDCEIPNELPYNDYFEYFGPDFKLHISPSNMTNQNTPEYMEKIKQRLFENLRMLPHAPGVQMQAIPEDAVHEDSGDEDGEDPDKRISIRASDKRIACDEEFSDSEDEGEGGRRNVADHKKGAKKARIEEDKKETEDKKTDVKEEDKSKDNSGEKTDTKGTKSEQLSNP", "experiment": "Inhibition of human HDAC2 by fluorimetry", "outline": "as §1"}, "Histone deacetylase 3": {"biological_target": "Histone deacetylase 3 (Homo sapiens, UniProt O15379)", "sequence (O15379 whole entry)": "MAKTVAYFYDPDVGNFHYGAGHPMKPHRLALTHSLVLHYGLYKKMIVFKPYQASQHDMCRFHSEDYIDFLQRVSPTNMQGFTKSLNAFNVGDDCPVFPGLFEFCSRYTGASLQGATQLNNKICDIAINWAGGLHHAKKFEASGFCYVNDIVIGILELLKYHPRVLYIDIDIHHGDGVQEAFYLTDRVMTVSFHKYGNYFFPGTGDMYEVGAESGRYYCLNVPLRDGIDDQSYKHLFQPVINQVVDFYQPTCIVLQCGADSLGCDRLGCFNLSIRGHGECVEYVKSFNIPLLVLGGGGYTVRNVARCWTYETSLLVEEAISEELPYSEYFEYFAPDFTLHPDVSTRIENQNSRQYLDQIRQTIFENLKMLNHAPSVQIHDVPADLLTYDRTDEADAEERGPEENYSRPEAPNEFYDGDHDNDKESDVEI", "experiment": "Inhibition of human HDAC3 by fluorimetry", "outline": "as §1"}, "Histone deacetylase 4": {"biological_target": "Histone deacetylase 4 (Homo sapiens, UniProt P56524)", "sequence (P56524 whole entry)": "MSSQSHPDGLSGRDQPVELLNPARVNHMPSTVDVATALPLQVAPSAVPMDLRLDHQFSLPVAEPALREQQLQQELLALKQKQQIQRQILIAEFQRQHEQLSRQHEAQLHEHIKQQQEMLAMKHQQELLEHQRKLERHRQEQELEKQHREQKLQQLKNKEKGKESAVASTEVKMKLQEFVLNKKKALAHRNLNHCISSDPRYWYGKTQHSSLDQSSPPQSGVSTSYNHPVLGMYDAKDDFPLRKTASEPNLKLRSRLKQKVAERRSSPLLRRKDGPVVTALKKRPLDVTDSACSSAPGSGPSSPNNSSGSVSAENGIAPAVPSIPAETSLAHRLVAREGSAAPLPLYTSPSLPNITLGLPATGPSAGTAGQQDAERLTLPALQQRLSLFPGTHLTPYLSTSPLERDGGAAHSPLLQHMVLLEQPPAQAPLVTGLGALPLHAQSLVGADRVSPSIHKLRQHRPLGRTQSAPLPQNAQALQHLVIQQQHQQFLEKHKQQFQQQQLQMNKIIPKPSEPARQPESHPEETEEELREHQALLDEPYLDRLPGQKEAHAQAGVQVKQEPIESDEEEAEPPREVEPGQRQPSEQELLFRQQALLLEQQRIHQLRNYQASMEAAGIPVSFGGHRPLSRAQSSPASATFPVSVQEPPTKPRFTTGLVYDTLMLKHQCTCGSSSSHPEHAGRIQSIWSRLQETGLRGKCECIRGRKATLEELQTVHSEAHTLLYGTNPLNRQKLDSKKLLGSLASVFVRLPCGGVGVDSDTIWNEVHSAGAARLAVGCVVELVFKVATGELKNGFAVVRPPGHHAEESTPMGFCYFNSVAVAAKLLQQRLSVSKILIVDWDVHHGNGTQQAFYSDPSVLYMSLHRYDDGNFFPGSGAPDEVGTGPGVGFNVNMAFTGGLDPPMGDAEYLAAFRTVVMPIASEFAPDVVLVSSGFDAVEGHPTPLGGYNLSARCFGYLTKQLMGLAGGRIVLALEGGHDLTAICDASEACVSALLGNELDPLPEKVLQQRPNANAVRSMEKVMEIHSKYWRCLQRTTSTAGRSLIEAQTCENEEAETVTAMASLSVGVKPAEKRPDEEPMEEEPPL", "experiment": "Inhibition of human HDAC4 by fluorimetry", "outline": "as §1"}, "Histone deacetylase 5": {"biological_target": "Histone deacetylase 5 (Homo sapiens, UniProt Q9UQL6)", "sequence (Q9UQL6 whole entry)": "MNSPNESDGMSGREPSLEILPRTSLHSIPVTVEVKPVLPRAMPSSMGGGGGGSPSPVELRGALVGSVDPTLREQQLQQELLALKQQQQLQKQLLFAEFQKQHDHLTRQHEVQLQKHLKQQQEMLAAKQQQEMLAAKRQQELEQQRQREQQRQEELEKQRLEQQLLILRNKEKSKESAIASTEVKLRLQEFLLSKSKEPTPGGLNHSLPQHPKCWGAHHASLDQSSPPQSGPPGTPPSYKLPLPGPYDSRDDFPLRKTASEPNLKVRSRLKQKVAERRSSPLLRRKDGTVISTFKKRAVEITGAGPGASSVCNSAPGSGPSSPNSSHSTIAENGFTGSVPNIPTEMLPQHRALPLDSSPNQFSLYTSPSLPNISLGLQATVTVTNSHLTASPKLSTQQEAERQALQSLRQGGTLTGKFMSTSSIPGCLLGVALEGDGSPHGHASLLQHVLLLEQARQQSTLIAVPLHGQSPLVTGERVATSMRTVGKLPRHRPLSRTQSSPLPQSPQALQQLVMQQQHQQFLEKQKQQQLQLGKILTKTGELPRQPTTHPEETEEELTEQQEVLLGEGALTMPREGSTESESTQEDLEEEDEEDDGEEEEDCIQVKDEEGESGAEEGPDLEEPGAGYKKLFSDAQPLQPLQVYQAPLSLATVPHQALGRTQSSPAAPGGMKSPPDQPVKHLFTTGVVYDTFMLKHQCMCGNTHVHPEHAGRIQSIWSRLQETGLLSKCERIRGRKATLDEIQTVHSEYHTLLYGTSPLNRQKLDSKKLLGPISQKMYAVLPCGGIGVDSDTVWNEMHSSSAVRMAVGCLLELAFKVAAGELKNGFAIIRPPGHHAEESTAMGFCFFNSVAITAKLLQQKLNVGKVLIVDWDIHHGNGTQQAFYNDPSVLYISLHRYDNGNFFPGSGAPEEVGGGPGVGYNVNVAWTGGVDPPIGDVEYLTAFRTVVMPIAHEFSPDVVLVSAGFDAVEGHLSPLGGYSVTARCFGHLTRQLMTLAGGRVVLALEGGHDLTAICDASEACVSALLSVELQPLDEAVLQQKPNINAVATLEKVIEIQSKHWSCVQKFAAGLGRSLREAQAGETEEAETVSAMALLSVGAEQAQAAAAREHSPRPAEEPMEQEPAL", "experiment": "Inhibition of human HDAC5 by fluorimetry", "outline": "as §1"}, "[1]": {"biological_target": "T1, Protein deacetylase HDAC6 (Homo sapiens, UniProt Q9UBN7)", "T1 sequence (Q9UBN7 whole entry)": "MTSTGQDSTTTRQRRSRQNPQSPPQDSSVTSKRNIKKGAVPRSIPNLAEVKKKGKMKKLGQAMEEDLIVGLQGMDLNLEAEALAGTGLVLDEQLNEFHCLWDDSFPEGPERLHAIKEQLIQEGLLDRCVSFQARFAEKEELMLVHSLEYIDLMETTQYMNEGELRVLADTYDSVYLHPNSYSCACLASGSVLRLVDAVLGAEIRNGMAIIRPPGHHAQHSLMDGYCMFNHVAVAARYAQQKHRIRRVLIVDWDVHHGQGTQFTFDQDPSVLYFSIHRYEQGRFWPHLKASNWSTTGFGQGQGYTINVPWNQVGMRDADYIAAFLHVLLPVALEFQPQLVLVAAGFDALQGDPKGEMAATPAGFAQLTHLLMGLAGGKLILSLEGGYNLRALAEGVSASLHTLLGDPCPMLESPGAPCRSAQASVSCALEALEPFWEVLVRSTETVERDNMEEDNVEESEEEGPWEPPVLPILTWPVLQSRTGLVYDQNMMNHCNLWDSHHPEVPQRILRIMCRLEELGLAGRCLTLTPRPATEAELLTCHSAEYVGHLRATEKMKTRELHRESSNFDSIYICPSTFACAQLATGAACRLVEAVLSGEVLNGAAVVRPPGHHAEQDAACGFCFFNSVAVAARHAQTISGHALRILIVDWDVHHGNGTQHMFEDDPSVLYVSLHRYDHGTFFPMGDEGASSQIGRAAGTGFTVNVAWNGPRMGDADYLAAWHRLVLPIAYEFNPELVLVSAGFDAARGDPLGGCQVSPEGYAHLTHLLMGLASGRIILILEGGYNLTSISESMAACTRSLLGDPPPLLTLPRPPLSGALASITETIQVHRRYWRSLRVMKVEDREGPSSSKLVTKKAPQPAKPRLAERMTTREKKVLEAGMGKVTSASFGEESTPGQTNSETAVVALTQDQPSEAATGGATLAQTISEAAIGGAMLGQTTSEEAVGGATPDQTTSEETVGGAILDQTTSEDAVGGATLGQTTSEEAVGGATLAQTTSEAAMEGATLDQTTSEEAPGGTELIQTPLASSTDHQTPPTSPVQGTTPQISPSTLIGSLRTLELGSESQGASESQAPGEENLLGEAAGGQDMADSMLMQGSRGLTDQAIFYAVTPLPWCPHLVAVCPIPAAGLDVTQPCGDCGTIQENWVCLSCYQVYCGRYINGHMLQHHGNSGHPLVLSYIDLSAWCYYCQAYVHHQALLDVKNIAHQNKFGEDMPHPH", "experiment": "Inhibition of human HDAC6 by fluorimetry", "outline": "as §1"}, "Histone deacetylase 8": {"biological_target": "T2, Histone deacetylase 8 (Homo sapiens, UniProt Q9BY41)", "T2 sequence (Q9BY41 whole entry)": "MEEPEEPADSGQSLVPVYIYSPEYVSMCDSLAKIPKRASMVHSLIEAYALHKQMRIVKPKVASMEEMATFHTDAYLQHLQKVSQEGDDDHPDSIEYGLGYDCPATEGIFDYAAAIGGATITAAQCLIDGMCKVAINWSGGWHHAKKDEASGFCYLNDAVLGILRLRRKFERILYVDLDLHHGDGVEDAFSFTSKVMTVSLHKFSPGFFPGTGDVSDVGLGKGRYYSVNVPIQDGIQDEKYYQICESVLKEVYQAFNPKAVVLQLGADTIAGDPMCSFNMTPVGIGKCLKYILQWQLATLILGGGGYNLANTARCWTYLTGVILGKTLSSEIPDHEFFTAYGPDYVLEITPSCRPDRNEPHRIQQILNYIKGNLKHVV", "experiment": "Inhibition of human HDAC8 by fluorimetry", "outline": "as §1"}, "Histone deacetylase 9": {"biological_target": "Histone deacetylase 9 (Homo sapiens, UniProt Q9UKV0)", "sequence (Q9UKV0 whole entry)": "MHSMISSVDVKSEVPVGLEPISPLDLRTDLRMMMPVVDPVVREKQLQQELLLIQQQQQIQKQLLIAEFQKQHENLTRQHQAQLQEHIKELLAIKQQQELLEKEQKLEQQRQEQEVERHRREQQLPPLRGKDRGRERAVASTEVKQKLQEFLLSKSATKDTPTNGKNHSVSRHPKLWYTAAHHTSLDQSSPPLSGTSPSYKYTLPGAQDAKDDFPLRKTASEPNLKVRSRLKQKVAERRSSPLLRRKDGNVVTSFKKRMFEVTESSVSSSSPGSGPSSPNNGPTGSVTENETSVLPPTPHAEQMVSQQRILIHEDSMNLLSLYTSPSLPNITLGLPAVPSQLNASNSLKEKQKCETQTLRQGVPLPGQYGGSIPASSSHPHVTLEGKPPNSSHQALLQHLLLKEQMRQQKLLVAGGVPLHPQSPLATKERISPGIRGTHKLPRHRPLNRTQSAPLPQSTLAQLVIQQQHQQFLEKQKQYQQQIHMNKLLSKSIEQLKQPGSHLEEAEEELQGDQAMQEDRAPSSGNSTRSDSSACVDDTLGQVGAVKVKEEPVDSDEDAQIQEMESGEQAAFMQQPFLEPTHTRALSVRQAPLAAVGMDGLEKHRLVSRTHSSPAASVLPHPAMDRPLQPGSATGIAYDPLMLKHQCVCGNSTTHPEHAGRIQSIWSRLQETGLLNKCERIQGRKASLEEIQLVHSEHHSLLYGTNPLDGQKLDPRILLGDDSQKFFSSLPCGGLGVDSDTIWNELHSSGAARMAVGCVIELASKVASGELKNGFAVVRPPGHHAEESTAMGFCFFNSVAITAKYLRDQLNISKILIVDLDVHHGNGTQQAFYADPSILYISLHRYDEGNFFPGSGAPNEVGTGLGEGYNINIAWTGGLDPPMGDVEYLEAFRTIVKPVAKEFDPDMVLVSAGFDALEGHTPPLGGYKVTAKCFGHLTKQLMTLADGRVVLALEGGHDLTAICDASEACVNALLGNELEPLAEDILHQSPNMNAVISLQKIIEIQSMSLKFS", "experiment": "Inhibition of human HDAC9 by fluorimetry", "outline": "as §1"}, "[2]": {"biological_target": "T3, Polyamine deacetylase HDAC10 (Homo sapiens, UniProt Q969S8)", "T3 sequence (Q969S8 whole entry)": "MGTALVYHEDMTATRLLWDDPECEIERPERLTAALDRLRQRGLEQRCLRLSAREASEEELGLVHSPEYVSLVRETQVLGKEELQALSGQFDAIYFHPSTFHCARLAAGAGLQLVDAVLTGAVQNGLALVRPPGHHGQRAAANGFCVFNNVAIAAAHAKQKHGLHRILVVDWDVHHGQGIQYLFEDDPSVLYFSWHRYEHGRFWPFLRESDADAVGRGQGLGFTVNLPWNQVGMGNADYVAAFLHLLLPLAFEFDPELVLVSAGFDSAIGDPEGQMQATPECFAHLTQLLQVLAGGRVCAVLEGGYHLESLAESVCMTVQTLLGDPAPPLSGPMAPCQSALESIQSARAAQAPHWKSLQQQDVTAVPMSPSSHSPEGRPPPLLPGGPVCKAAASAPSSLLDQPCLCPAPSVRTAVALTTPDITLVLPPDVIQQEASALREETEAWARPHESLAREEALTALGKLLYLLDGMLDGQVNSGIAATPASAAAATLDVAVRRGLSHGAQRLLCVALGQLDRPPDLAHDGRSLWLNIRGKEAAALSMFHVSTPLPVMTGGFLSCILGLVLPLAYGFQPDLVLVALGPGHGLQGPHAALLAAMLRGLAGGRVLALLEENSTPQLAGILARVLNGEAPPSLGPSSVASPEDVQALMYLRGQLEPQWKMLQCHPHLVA", "experiment": "Inhibition of human HDAC10 by fluorimetry", "outline": "as §1"}},
  "data": [
    {"smiles": "O=C(CCCCCC(c1c[nH]c2cccc(F)c12)c1c[nH]c2cccc(F)c12)NO", "values": [
      {"measurement": "IC50", "setting": "NCI-H460", "result": 700, "unit": "nM"},
      {"measurement": "IC50", "setting": "HCT-116", "result": 400, "unit": "nM"}
    ]},
    {"smiles": "Cn1cc(C(CCCCCC(=O)NO)c2cn(C)c3ccccc23)c2ccccc21", "values": [
      {"measurement": "IC50", "setting": "NCI-H460", "result": 8800, "unit": "nM"},
      {"measurement": "IC50", "setting": "HCT-116", "result": 6600, "unit": "nM"}
    ]},
    {"smiles": "Cc1[nH]c2ccccc2c1C(c1ccc(/C=C/C(=O)NO)cc1)c1c(C)[nH]c2ccccc12", "values": [
      {"measurement": "IC50", "setting": "NCI-H460", "result": "> 20000", "unit": "nM"},
      {"measurement": "IC50", "setting": "HCT-116", "result": "> 20000", "unit": "nM"}
    ]},
    {"smiles": "O=C(CCCCCc1c[nH]c2ccccc12)NO", "values": [
      {"measurement": "IC50", "setting": "NCI-H460", "result": 22000, "unit": "nM"},
      {"measurement": "IC50", "setting": "HCT-116", "result": 15000, "unit": "nM"}
    ]},
    {"smiles": "O=C(CCCC(c1c[nH]c2ccccc12)c1c[nH]c2ccccc12)NO", "values": [
      {"measurement": "IC50", "setting": "NCI-H460", "result": "> 20000", "unit": "nM"},
      {"measurement": "IC50", "setting": "HCT-116", "result": "> 20000", "unit": "nM"}
    ]},
    {"smiles": "O=C(CCC(c1c[nH]c2ccccc12)c1c[nH]c2ccccc12)NO", "values": [
      {"measurement": "IC50", "setting": "NCI-H460", "result": "> 20000", "unit": "nM"},
      {"measurement": "IC50", "setting": "HCT-116", "result": "> 20000", "unit": "nM"}
    ]},
    {"smiles": "O=C(CCCCC(c1c[nH]c2ccccc12)c1c[nH]c2ccccc12)NO", "values": [
      {"measurement": "IC50", "setting": "NCI-H460", "result": 5200, "unit": "nM"},
      {"measurement": "IC50", "setting": "HCT-116", "result": 5800, "unit": "nM"}
    ]},
    {"smiles": "COc1cccc2c(C(CCCCCC(=O)NO)c3c[nH]c4c(OC)cccc34)c[nH]c12", "values": [
      {"measurement": "IC50", "setting": "NCI-H460", "result": 550, "unit": "nM"},
      {"measurement": "IC50", "setting": "HCT-116", "result": 410, "unit": "nM"},
      {"measurement": "IC50", "setting": "Histone deacetylase 1", "result": 83, "unit": "nM"},
      {"measurement": "IC50", "setting": "Histone deacetylase 2", "result": 440, "unit": "nM"},
      {"measurement": "IC50", "setting": "Histone deacetylase 3", "result": 23, "unit": "nM"},
      {"measurement": "IC50", "setting": "Histone deacetylase 4", "result": 220, "unit": "nM"},
      {"measurement": "IC50", "setting": "Histone deacetylase 5", "result": 311, "unit": "nM"},
      {"measurement": "IC50", "setting": "[1]", "result": 2.6, "unit": "nM"},
      {"measurement": "IC50", "setting": "Histone deacetylase 8", "result": 180, "unit": "nM"},
      {"measurement": "IC50", "setting": "Histone deacetylase 9", "result": 340, "unit": "nM"},
      {"measurement": "IC50", "setting": "[2]", "result": 240, "unit": "nM"}
    ]},
    {"smiles": "O=C(CCCCCC(c1c[nH]c2ccc([N+](=O)[O-])cc12)c1c[nH]c2ccc([N+](=O)[O-])cc12)NO", "values": [
      {"measurement": "IC50", "setting": "NCI-H460", "result": 3200, "unit": "nM"},
      {"measurement": "IC50", "setting": "HCT-116", "result": 1200, "unit": "nM"},
      {"measurement": "IC50", "setting": "Histone deacetylase 1", "result": 140, "unit": "nM"},
      {"measurement": "IC50", "setting": "Histone deacetylase 2", "result": 590, "unit": "nM"},
      {"measurement": "IC50", "setting": "Histone deacetylase 3", "result": 18, "unit": "nM"},
      {"measurement": "IC50", "setting": "Histone deacetylase 4", "result": 220, "unit": "nM"},
      {"measurement": "IC50", "setting": "Histone deacetylase 5", "result": 140, "unit": "nM"},
      {"measurement": "IC50", "setting": "[1]", "result": 20, "unit": "nM"},
      {"measurement": "IC50", "setting": "Histone deacetylase 8", "result": 600, "unit": "nM"},
      {"measurement": "IC50", "setting": "Histone deacetylase 9", "result": 150, "unit": "nM"},
      {"measurement": "IC50", "setting": "[2]", "result": 250, "unit": "nM"}
    ]}
  ]
}
